Screening results as filed in PubChem BioAssay.
A selection: hits, their analogues and other compounds. The true share with any hit is near 2.6%.
VLA-4 inh: inhibition in human VLA-4 binding assay, primary screen, VLA-4 allosteric modulator project, MLPCN library, flow cytometry, VLA-4 expressing cells; Integrin alpha-4 (Homo sapiens), P13612; ligand binding flow cytometry; inhibition, % (about 7 µM as worked out from the volumes in the protocol); 330,000 compounds, 0.2% hits; in the data active = inhibition above about 50%
Rce1 inhib: yeast Rce1p protease inhibitors, primary screen, biochemical, fluorescence, cell-free homogeneous; yeast membranes, quenched prenylated peptide cleavage fluorescence; calls only; 290,000 compounds, 0.27% hits; AID 2563, 2010;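 active = fall in fluorescence gain of 50% or more versus controls, with final raw signal at or below 3038400; inconclusive = same 50% fall but final raw signal above 3038400; inactive = fall in fluorescence gain under 50%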;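 note: plate controls were neutral control wells for no effect and wells lacking membranes for full effect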
Target sequence (Q03530 whole entry, looked up): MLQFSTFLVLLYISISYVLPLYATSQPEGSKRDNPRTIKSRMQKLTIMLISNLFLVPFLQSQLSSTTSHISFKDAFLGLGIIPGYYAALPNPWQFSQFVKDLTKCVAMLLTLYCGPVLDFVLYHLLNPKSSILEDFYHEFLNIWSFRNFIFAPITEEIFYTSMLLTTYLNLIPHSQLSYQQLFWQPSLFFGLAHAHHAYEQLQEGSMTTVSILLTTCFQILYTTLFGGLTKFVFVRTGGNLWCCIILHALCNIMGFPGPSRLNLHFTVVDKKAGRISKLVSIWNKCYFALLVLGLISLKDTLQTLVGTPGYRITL
TAAR1 antag: human TAAR1 antagonists, primary screen, Fluo-8 calcium fluorescence, CHO RD-HGA16 cells. Trace amine-associated receptor 1 (Homo sapiens), Q96RJ0. antagonist. inhibition, % at 3 µM. 360,000 compounds, 1.5% hits. AID 624466, 2012;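 active = inhibition above a per-plate cutoff, the mean inhibition of test compounds on that plate plus 3 SD, cut at about 49% in these data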;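 note: 0% = DMSO plus EC80 beta-PEA response and 100% = DMSO alone without agonist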
Target sequence (Q96RJ0 whole entry, looked up): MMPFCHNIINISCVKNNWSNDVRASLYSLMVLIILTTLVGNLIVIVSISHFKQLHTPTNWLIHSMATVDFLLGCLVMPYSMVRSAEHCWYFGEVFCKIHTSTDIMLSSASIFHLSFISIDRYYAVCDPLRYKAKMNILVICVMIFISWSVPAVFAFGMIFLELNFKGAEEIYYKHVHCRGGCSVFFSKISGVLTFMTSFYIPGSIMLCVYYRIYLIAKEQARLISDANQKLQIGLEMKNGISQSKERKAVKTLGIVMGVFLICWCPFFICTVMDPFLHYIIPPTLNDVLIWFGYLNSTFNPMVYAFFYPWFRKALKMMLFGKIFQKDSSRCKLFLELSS
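Test system – hTAAR1-expressing CHO RD-HGA16 cells, Gα16-coupled · Also added – β-PEA at EC80 concentration, post-compound challenge · Compound – 3 µM, single point · Incubation – dye loading 75 min at 37 °C, then 30 min room temperature · Measured by – Fluo-8 intracellular calcium dye fluorescence, real-time kinetic reads · Benchmarks – vehicle and agonist controls · Replicates – singlicate, one well per test compound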
TAAR1 agonist: human TAAR1 agonists, primary screen, Fluo-8 calcium fluorescence, CHO RD-HGA16 cells; activation, % at 3 µM; 360,000 compounds, 0.99% hits; vehicle wells 0%, saturating PEA agonist 100%;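 active = activation above the mean activation of all test compounds in the run plus 3 SD, cut at about 38% in these data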
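System: CHO-derived RD-HGA16 cells with stable Gα16 and human TAAR1 / Times: 17-24 h plating, Fluo-8 75 min 37 °C, 30 min RT / Technique: calcium-sensitive Fluo-8 signal, excitation 470-495, emission 515-575 nm / Measure: % activation relative to PEA EC100 response / Benchmarks: DMSO and PEA EC100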
Platelet DG rel: inhibitors of platelet dense granule secretion, primary screen, cell-based, MLPCN, human platelets. human platelet-rich plasma, SFLLRN dense granule ATP release, luminescence. inhibition, %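 (compounds screened at 7.5 µM in platelet-rich plasma)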. 300,000 compounds, 0.22% hits. AID 1663, 2009;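 active = mean replicate score, as percent of positive control, at or above 50; inconclusive = mean below 50 but at least one replicate at or above 50; inactive = mean and every replicate below 50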
An asterisk follows results filed as active.

Screening COc1ccc(Cl)cc1C=CC=Nc1ccccc1O returned TAAR1 antag -26.8 and TAAR1 agonist 6.0.
`CCOc1cccc(C(=O)Nc2nc(-c3ccc(S(=O)(=O)N4CCOCC4)cc3)cs2)c1` gave VLA-4 inh -11.8, Rce1 inhib inactive, TAAR1 antag 53.5*, TAAR1 agonist 14.1 and Platelet DG rel 1.2.
Screening COc1ccc(CN2C[C@H](C)[C@@H](CC(=O)NCc3ccccc3)C2=O)cc1 returned VLA-4 inh -5.9, Rce1 inhib inactive, TAAR1 antag 6.5, TAAR1 agonist 11.8 and Platelet DG rel -1.3.
`CCOC(=O)C(=O)N/N=C/c1ccc(F)cc1` gave VLA-4 inh 1.1, Rce1 inhib inactive, TAAR1 antag -24.3, TAAR1 agonist 0.1 and Platelet DG rel 1.0.
Screening CC1CCN(c2ccc3c(c2)S(=O)(=O)c2cccc(C(=O)NC4CCCCC4)c2C3=O)CC1 returned VLA-4 inh -28.1, TAAR1 antag 71.5* and TAAR1 agonist 40.8*.
`Cc1ccc(-c2c(C#N)c(N)n(-c3ccc(Cl)cc3)c(=O)c2C#N)cc1` gave TAAR1 antag 4.6 and TAAR1 agonist 8.3.
`CCOC(=O)C1CCCN(C(=S)Nc2ccc(F)cc2)C1` (centres undefined) gave VLA-4 inh -2.0, Rce1 inhib inactive, TAAR1 antag 29.6, TAAR1 agonist 51.3* and Platelet DG rel -7.3.
`CCN=C(Nc1ccc2c(c1)OCO2)SC1CC(=O)N(c2ccc(OC)cc2)C1=O` (centres undefined) gave VLA-4 inh 8.2, Rce1 inhib inactive, TAAR1 antag 50.4*, TAAR1 agonist 13.0 and Platelet DG rel 3.4.
C=CCN1C(=O)/C(=C2/Sc3ccccc3N2C)SC1=Nc1c(C)n[nH]c1C was read as VLA-4 inh -15.4, Rce1 inhib inactive and Platelet DG rel 52.6*.
COc1ccc(-c2cc(C(=O)NCc3cccc(C(F)(F)F)c3)[nH]n2)c(C)c1 was read as TAAR1 antag 0.6 and TAAR1 agonist -0.8.
Cc1ccc(C(=O)N2CCN(c3ccc(NC(=O)COc4ccccc4C)cc3)CC2)cc1 was read as VLA-4 inh 0.0, Rce1 inhib inactive, TAAR1 antag 54.9*, TAAR1 agonist 9.3 and Platelet DG rel -6.2.
For O=C(c1ccc2c(=O)n(CCc3ccccc3)c(=O)[nH]c2c1)N1CCN(c2ccccc2)CC1 the results were VLA-4 inh 2.6, Rce1 inhib inactive and Platelet DG rel -0.5.
For Cc1c(Br)c([N+](=O)[O-])nn1C(C)C(=O)N1CCc2ccccc2C1 (centres undefined) the results were VLA-4 inh 2.8, Rce1 inhib inactive, TAAR1 antag 3.9, TAAR1 agonist 39.9* and Platelet DG rel -4.1.
`CCc1ccc(C(C)NC(=S)NCc2ccc(F)cc2)cc1` (centres undefined) gave VLA-4 inh 1.4, Rce1 inhib inactive, TAAR1 antag 44.4, TAAR1 agonist 40.3* and Platelet DG rel 40.8.
Screening CN(C)c1ccc(CC(=O)N2CCCCC2c2cc(C(=O)Nc3ccccc3)no2)cc1 (centres undefined) returned TAAR1 antag -2.4 and TAAR1 agonist 1.8.
For CN(C(=O)c1cccc(NC(=O)Cc2cccc(NC(=O)C3CCCN(C(=O)c4ccccc4)C3)c2)c1)C1CCC1 (centres undefined) the results were TAAR1 antag -20.0 and TAAR1 agonist 2.1.
`Cc1ccsc1C(=O)OCC(=O)Nc1sccc1C(N)=O` gave VLA-4 inh -4.2, Rce1 inhib inactive, TAAR1 antag 24.2, TAAR1 agonist 41.8* and Platelet DG rel 4.8.
`CC(C)c1cc(Cn2c3ccccc3c(=O)n2C(C)Cn2cc(-c3ccccc3)nn2)on1` (centres undefined) gave TAAR1 antag 3.8 and TAAR1 agonist 1.1.
Screening O=C1c2ccccc2C2Cc3nnccc3CN12 (centres undefined) returned TAAR1 antag -24.5 and TAAR1 agonist 1.4.
Screening CC(C)[C@H](NC(=O)CC1CCCC1)C(=O)N1CCC[C@H]1C(=O)NCc1ccccc1 returned TAAR1 antag -42.9 and TAAR1 agonist 0.5.
For COc1ccc(-c2nc3ncccc3o2)cc1NC(=O)c1cccs1 the results were VLA-4 inh -14.8, Rce1 inhib inactive, TAAR1 antag -15.8, TAAR1 agonist 9.0 and Platelet DG rel -6.0.
For Cc1ccc(C(=O)N(CC(=O)Nc2sc(C)c(C)c2C(N)=O)C2CCCC2)cc1 the results were VLA-4 inh 6.4, Rce1 inhib inactive, TAAR1 antag 51.2*, TAAR1 agonist 10.9 and Platelet DG rel -63.5.
Cn1c(N)c(C(=O)COC(=O)C2(c3ccc(F)cc3)CCCC2)c(=O)n(C)c1=O was read as VLA-4 inh 7.8, Rce1 inhib inactive, TAAR1 antag 64.7*, TAAR1 agonist 25.2 and Platelet DG rel 7.6.
`Cc1ncsc1C(=O)Nc1nc2c(s1)CCCC2` gave VLA-4 inh 7.9, Rce1 inhib inactive, TAAR1 antag -7.0, TAAR1 agonist 20.9 and Platelet DG rel 61.1*.
CC(=O)NCc1nnc2c3ccccc3c(-c3ccccc3)nn12 was read as VLA-4 inh -3.8, Rce1 inhib inactive, TAAR1 antag 11.6, TAAR1 agonist 1.2 and Platelet DG rel 0.7.
`Cc1ccc(C(=O)N2NC(c3ccc(F)cc3)C3C(=O)N(c4ccc(C)c(C)c4)C(=O)C32)cc1` (centres undefined) gave VLA-4 inh -4.0, Rce1 inhib inactive, TAAR1 antag 5.0, TAAR1 agonist 37.7* and Platelet DG rel -0.7.
`C/C=C(/C)C(=O)OC(C)(C)[C@@H]1Cc2c(ccc3ccc(=O)oc23)O1` gave VLA-4 inh 6.0, Rce1 inhib inactive, TAAR1 antag 10.4, TAAR1 agonist 6.8 and Platelet DG rel -3.8.
`O=C(OCCc1cc2ccccc2c(=O)o1)c1ccco1` gave VLA-4 inh 3.2, TAAR1 antag -8.5 and TAAR1 agonist 5.3.
For COc1ccc(-c2ccc3c(c2)S(=O)(=O)c2cccc(C(=O)NC[C@@H]4CCCO4)c2C3=O)cc1OC the results were VLA-4 inh -16.8, TAAR1 antag 57.4* and TAAR1 agonist 21.2.
COc1ccc(/C=C(/C(=O)c2cccs2)N2C=CC=CC2=C(C#N)C#N)cc1 was read as Rce1 inhib inactive, TAAR1 antag 56.0*, TAAR1 agonist 21.6 and Platelet DG rel 22.4.
O=C(N/N=C/c1ccc(N2CCOCC2)c([N+](=O)[O-])c1)c1ccc(F)cc1 was read as VLA-4 inh 10.8, Rce1 inhib inactive, TAAR1 antag 18.8, TAAR1 agonist 9.8 and Platelet DG rel -4.3.
